# IDH1 R132H inh – inhibitors of human IDH1 R132H. IDH1 R132H reductase, diaphorase/resazurin fluorescence, 60 min. inhibition, % at 10 µM. 70,000 tested, 0.18% active; in the data active = inhibition above about 34%; inconclusive = no clear call, values can overlap the other calls; inactive = below about 11%;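 note: 0% = DMSO and 100% = no enzyme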
# Pf Dd2 inh – inhibitors of Plasmodium falciparum Dd2 growth. P. falciparum Dd2 growth, SYBR Green, 72 h; hits give low values. activity change, % at 10 µM. 94,000 tested, 2.3% active. AID 1159554; in the data active = activity change below about -80%; inconclusive = no clear call, values can overlap the other calls
# KDM4C inh – inhibitors of human demethylase GASC-1 KDM4C; Q9H3R0; GST-KDM4C 2-372, H3K9me3 peptide, LANCE TR-FRET; inhibition, % at 12.5 µM; 96,000 tested, 0.15% active; AID 720574;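 active = mean replicate inhibition above about 25%, with at least 55% of replicates also reaching it, limit read from the data, passing the limit was not always enough; inconclusive = only one of those two conditions met; inactive = neither condition met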
# Target sequence (Q9H3R0 2-372 limits assumed): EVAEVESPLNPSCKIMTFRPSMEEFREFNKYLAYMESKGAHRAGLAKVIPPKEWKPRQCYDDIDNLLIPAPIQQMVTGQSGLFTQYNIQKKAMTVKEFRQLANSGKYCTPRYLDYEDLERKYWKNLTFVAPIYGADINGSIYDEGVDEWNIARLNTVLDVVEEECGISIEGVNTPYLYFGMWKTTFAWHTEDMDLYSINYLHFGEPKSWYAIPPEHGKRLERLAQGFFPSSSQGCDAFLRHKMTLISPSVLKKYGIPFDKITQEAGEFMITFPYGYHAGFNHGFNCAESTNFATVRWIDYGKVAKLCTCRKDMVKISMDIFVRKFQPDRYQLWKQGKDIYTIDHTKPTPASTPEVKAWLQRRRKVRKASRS
#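 Assay system: GST-GASC-1 enzyme fragment 2-372 | Amount: 10 nM enzyme | Medium: HEPES buffer, pH 7.5, plus ascorbate | Reagent: H3K9me3 peptide substrate, Fe(II), 2-oxoglutarate | Doses: Single-point compound screen | Incubation: 30 min demethylation and 1 h detection at room temperature | Measured by: LANCE TR-FRET, excitation 340 nm, emissions 618 and 671 nm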
# T cruzi growth-1 – T. cruzi proliferation inhibition. T. cruzi beta-gal in NIH3T3, GalScreen luminescence, 90 h. 77,000 tested, 5.9% active. inhibition, % at 8.34 µM;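 active = mean inhibition above about 93%, with at least 55% of replicates each passing it, limit read from the data, passing the limit was not always enough; inconclusive = only one of those two conditions holds; inactive = neither condition holds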
# T cruzi growth-2 – blocks T. cruzi growth in NIH3T3 host cells; shares compounds with T cruzi growth-1; T. cruzi beta-gal in NIH3T3, GalScreen luminescence, 90 h; inhibition, % at 8.35 µM; 5,600 tested, 72% active; AID 651739;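 active = mean replicate inhibition above about 95% and at least 55% of replicates individually reaching it, limit read from the data; inconclusive = only one of the two criteria is met; inactive = neither criterion is met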
# T cruzi growth-3 – inhibitors of T. cruzi proliferation | shares compounds with T cruzi growth-1 | T. cruzi beta-gal in NIH3T3, GalScreen luminescence, 90 h | inhibition, % at 2.09 µM | 5,600 tested, 21% active;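 active = mean inhibition above about 95%, with at least 55% of replicates also reaching it, limit read from the data; inconclusive = meets just one of the two conditions; inactive = meets neither condition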;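 note: plate controls were neutral control median for no effect and positive control median for full effect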
# 3T3 cytotox – kills mouse NIH/3T3 fibroblasts; 5,600 tested, 14% active; shares compounds with T cruzi growth-1; NIH/3T3 viability, CellTiter-Glo ATP luminescence, 90 h; cytotoxicity (signal decrease), % at 8.35 µM;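 active = mean signal decrease across replicates above about 35% based on untreated-well scatter, with enough replicates individually passing, limit read from the data; inconclusive = no rule stated though some were filed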;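 note: 0% = median of neutral control wells and 100% = median of positive control wells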
# 3T3 cytotox 2 – cytotoxicity in mouse NIH/3T3 fibroblasts. shares compounds with T cruzi growth-1. NIH/3T3 viability, CellTiter-Glo ATP luminescence, 90 h. inhibition, % at 24.9 µM. 5,600 tested, 56% active. AID 651744;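 active = mean loss of cell viability signal at or above a set limit, and enough replicates individually reaching it; inconclusive = meets only the mean limit or only the replicate share; inactive = meets neither condition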;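 note: 0% = median of neutral control wells and 100% = median of positive control wells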
# Active calls of the source: *; ? = inconclusive; · = not tested or not shown. Rows were chosen to be rich in hits. Some 5.9% of all compounds tested hit in one or more screens of this group.
SMILES,IDH1 R132H inh,Pf Dd2 inh,KDM4C inh,T cruzi growth-1,T cruzi growth-2,T cruzi growth-3,3T3 cytotox,3T3 cytotox 2
C[C@@H]1CN([C@H](C)CO)C(=O)c2cc(/C=C/c3ccccc3)cnc2O[C@@H]1CN(C)S(=O)(=O)c1ccccc1,·,-37,0,89,·,·,·,·
COc1ccc(S(=O)(=O)Nc2ccc3c(c2)CC(=O)N([C@H](C)CO)C[C@@H](C)[C@@H](CN(C)Cc2ccccc2)O3)cc1,0,-9,-1,87,·,·,·,·
COc1ccccc1S(=O)(=O)N(C)C[C@@H]1Oc2ncc(-c3ccc(C)cc3)cc2C(=O)N([C@@H](C)CO)C[C@H]1C,-1,-11,-2,101*,102*,65,28,55*
C[C@H](CO)N1C[C@H](C)[C@@H](CN(C)C(=O)Nc2ccc(C(F)(F)F)cc2)Oc2ccc(NC(=O)Nc3ccccc3)cc2CC1=O,1,-64,10,20,·,·,·,·
C[C@H]1CN([C@@H](C)CO)C(=O)c2cc(NS(=O)(=O)c3ccc(Cl)cc3)ccc2O[C@@H]1CN(C)Cc1ccc(-c2ccccc2)cc1,-2,48,-1,111*,103*,21,-2,104*
C/C=C/c1ccc([C@H]2[C@@H](C#N)N(c3nc(CC)cs3)[C@@H]2CO)cc1,·,-47,0,?,101*,23,1,6
Nc1cc(N)nc(SCC(=O)Nc2ccc(Oc3ccccc3)cc2)n1,0,·,·,·,·,·,·,·
C[C@H]1CCCCO[C@@H](CN(C)Cc2ccc(C(F)(F)F)cc2)[C@@H](C)CN([C@@H](C)CO)C(=O)c2cc(NC(=O)c3ccncc3)ccc2O1,3,-47,0,24,·,·,·,·
C[C@@H]1CN([C@H](C)CO)C(=O)c2cc(NC(=O)Nc3cccc4ccccc34)ccc2O[C@@H](C)CCCCO[C@H]1CN(C)Cc1ccc(Cl)c(Cl)c1,1,-70,0,·,·,·,·,·
Cc1ccccc1S(=O)(=O)N1CC(=O)N2[C@H](CO)[C@H](c3ccc(C#Cc4ccccc4)cc3)[C@H]2C1,·,-41,-3,·,·,·,·,·
CCC(=O)N1CCCCN2[C@H](CO)[C@@H](c3ccc(/C=C/c4ccccc4)cc3)[C@@H]2C1,·,8,-1,63,·,·,·,·
C[C@H]1CCCCO[C@@H](CN(C)S(=O)(=O)c2ccccc2)[C@@H](C)CN([C@@H](C)CO)C(=O)c2cc(NC(=O)Nc3ccc(C(F)(F)F)cc3)ccc2O1,·,-83*,0,100*,100*,113*,19,8
COc1cccc(S(=O)(=O)N2CC[C@@H]3[C@H](CO)Nc4ccc(C#Cc5cccnc5)cc4[C@@H]32)c1,·,-8,-1,110*,108*,71,29,22
COc1cc(C)c(Br)cc1S(=O)(=O)NCC1CCCO1 (stereo not drawn),0,·,·,·,·,·,·,·
O=C(N/N=C/c1ccc(-c2cccc(Cl)c2)o1)c1ccccc1O,0,·,·,·,·,·,·,·
CC(C)CC#Cc1ccc([C@H]2[C@@H](CO)N3CCCCN(C(=O)NC4CCCC4)C[C@@H]23)cc1,·,2,0,118*,110*,79,19,104*
C[C@@H]1CN([C@H](C)CO)C(=O)Cc2cc(NC(=O)Nc3ccc4c(c3)OCO4)ccc2O[C@H]1CN(C)Cc1ccc(C(=O)Nc2ccccc2N)cc1,0,5,0,47,·,·,·,·
CS(=O)(=O)N(CC(=O)Nc1ccc(F)c(F)c1)c1ccc(Cl)c(C(F)(F)F)c1,0,·,·,·,·,·,·,·
C[C@H](CO)N1C[C@H](C)[C@H](CN(C)C(=O)Nc2ccc(N3CCCCC3)cc2)OCc2cnnn2CCCC1=O,-6,-6,-1,-24,·,·,·,·
OC[C@H]1[C@@H](c2ccc(-c3ccc(F)cc3)cc2)[C@@H]2CN(Cc3cccnc3)CCCCN12,·,-59,-1,99*,99*,34,29,105*
COc1ccc(CN(C)C[C@@H]2OCCCC[C@@H](C)Oc3ccc(NC(=O)Nc4cccc5ccccc45)cc3C(=O)N([C@@H](C)CO)C[C@@H]2C)cc1,0,-32,-1,94,·,·,·,·
O=C(C1CCCC1)N1CCCCN2[C@@H](CO)[C@@H](c3ccc(C#CC4CC4)cc3)[C@@H]2C1,·,-39,·,93,·,·,·,·
O=C(Cn1cnc2ccccc2c1=O)Nc1cccc(C(=O)c2ccccc2)c1,0,·,·,·,·,·,·,·
CNC[C@H]1Oc2cc(C#Cc3ccc(OC)cc3)ccc2S(=O)(=O)N([C@H](C)CO)C[C@@H]1C,-3,-86*,-1,109*,98*,?,39*,105*
C[C@H]1CN([C@@H](C)CO)C(=O)Cc2cc(NC(=O)Nc3ccccc3)ccc2O[C@@H]1CN(C)Cc1ccc(C(=O)Nc2ccccc2N)cc1,·,·,0,·,·,·,·,·
COc1ccc(Br)c(/C=N/NC(=O)c2ccc(C(=O)NO)cc2)c1,0,·,·,·,·,·,·,·
C[C@H](CO)N1C[C@H](C)[C@H](CN(C)C(=O)C2CCC2)Oc2cc(C#CCN(C)C)ccc2S1(=O)=O,·,-20,-4,?,114*,98*,-10,3
CCCN(C)C[C@@H]1OCCCC[C@H](C)Oc2ccc(NC(=O)Nc3ccc(F)cc3)cc2C(=O)N([C@@H](C)CO)C[C@@H]1C,·,-63,-1,95*,99*,83,10,16
N#C[C@H]1[C@@H](c2ccc(C#CCC3CCCC3)cc2)[C@@H](CO)N1C(=O)c1ccccn1,0,?,-1,97*,102*,112*,-25,93*

# From PubChem
